The record followed here is ChEMBL document CHEMBL4219161, “New phenylaniline derivatives as modulators of amyloid protein precursor metabolism” (Bioorg Med Chem, 2018).

Common to all, as to format: cell-based
A short description of series [1]: Cytotoxicity against human SH-SY5Y cells after 72 hrs by MTT assay. A digest of the protocol:
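SH-SY5Y cells grown in DMEM with 10% heat-inactivated FBS, 2 mM L-glutamine, non-essential amino acids and penicillin/streptomycin at 37 °C, 5% CO2. Cells were exposed to compounds at 100, 50, 10, 5, 1, 0.5, 0.1 and 0.05 µM, in under 0.1% DMSO, for 72 h. Growth was read by colorimetric MTT; CC50 taken as the concentration causing 50% cell death.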

Series [2] deals with T1, Amyloid-beta precursor protein (Homo sapiens, UniProt P05067). Description: Modulation of human wild-type APP695 expressed in SH-SY5Y cells assessed as inhibition of amyloid beta (1 to 40 residues) production measured after 24 hrs. The method, boiled down:
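SY5Y-APPwt cells (stable human APP695 clone) were exposed to compound for 24 h. Conditioned medium was spun at 200×g, frozen at −80 °C and assayed by ELISA for Aβ1-40 or Aβ1-42, with samples in duplicate and experiments in triplicate. Values were normalised to untreated control set to 100%. IC50 is the concentration lowering secreted Aβ to 50% of basal; mean of ≥3 independent experiments.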

The target in series [3] is T1, Amyloid-beta precursor protein. Nature of the series: Modulation of human wild-type APP695 expressed in SH-SY5Y cells assessed as increase in AICD level at 3 uM measured after 24 hrs by Western blot analysis relative to chloroquine. The method, boiled down:
(§1)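 SY5Y stably transfected with human APP695 (pcDNA3.1, G418-selected clone SY5Y-APPwt) was plated 24 h before treatment and exposed to compound for 24 h. Lysates were made in Laemmli buffer with protease inhibitors and sonicated. 20 µg protein/lane was run on 16% Tris-Tricine gel and blotted to PVDF. Blots were probed overnight at 4 °C with APP C-terminal (last 17 aa) rabbit antiserum 1:4000 and developed by chemiluminescence. Band area was quantified with H3 reprobe. Result is the fragment level ratio of compound to chloroquine, both at 3 µM; mean of ≥3 independent experiments.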
For orientation: In western blotting, separated proteins are transferred to a membrane and probed.

The target is the same in series [4]. Description: Modulation of human wild-type APP695 expressed in SH-SY5Y cells assessed as increase in CTFalpha level at 3 uM measured after 24 hrs by Western blot analysis relative to chloroquine. A digest of the protocol: as §1
For series [5] the target is unchanged. Description: Modulation of human wild-type APP695 expressed in SH-SY5Y cells assessed as increase in ACID level at 3 uM measured after 24 hrs by Western blot analysis relative to amodiaquine. The method, boiled down: (§2)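 Stable human APP695 SY5Y clone (SY5Y-APPwt) was treated with compound for 24 h and lysed in Laemmli buffer with protease inhibitors. 20 µg protein/lane was separated on 16% Tris-Tricine gel and transferred to PVDF. Blots were probed with rabbit antiserum against the APP C-terminal 17 residues (1:4000, overnight at 4 °C) and read by chemiluminescence with densitometric area-under-curve. H3 was used as reprobe.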

Series [6] has the same target. Nature of the series: Modulation of human wild-type APP695 expressed in SH-SY5Y cells assessed as increase in CTFalpha level at 3 uM measured after 24 hrs by Western blot analysis relative to amodiaquine. A digest of the protocol: as §2
The target is the same in series [7]. Nature of the series: Modulation of human wild-type APP695 expressed in SH-SY5Y cells assessed as increase in ACID level at 10 uM measured after 24 hrs by Western blot analysis relative to amodiaquine. A digest of the protocol: as §2
Series [8] shares this target. Nature of the series: Modulation of human wild-type APP695 expressed in SH-SY5Y cells assessed as increase in CTFalpha level at 10 uM measured after 24 hrs by Western blot analysis relative to chloroquine. A digest of the protocol:
as §2

Series [9] has the same target. Nature of the series: Modulation of human wild-type APP695 expressed in SH-SY5Y cells assessed as increase in CTFalpha level at 10 uM measured after 24 hrs by Western blot analysis relative to amodiaquine. A digest of the protocol:
as §2

T1 sequence (P05067 whole entry, the tested form may be a part): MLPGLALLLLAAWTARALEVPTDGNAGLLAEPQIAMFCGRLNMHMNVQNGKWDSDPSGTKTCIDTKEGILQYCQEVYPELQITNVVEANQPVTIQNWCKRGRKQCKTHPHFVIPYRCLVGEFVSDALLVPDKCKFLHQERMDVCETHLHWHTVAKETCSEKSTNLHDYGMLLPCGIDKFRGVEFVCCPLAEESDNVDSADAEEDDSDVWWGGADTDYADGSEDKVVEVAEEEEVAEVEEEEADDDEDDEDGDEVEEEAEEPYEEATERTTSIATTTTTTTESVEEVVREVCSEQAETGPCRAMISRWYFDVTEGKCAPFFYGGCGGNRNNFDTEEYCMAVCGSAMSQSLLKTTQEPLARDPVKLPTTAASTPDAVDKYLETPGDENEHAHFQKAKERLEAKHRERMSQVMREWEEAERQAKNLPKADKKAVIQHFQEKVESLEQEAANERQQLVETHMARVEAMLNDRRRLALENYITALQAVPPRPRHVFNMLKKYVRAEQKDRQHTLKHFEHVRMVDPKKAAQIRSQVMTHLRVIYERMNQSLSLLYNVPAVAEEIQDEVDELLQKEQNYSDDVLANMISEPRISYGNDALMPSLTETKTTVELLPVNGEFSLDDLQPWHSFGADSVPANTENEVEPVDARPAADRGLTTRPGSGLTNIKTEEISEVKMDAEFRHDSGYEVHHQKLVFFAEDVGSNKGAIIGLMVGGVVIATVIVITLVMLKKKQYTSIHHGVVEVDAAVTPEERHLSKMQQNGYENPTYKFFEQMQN

A word on the CC50: it is the concentration that lowers cell viability or growth by half. Lower therefore signals harm at low concentration. What is called IC50 is the concentration that gives 50% inhibition. As for `CN(C)Cc1ccccc1-c1cc(C(=O)NCCN2CCCCC2)cc(C(=O)NCCN2CCCCC2)c1`, the CC50 at 72 h in series [1] was more than 100 µM. The IC50 in series [2] is more than 10 µM.
For the molecule `CCN(CC)Cc1cccc(Nc2ccnc3cc(Cl)ccc23)c1`, half-maximal cytotoxicity in [1] (CC50 at 72 h) was put at 12 µM. In addition, the IC50 in series [2] was found to be 4.5 µM. Further, the fold change (FC) in [3] is 0.5; in [4] it was 0.6.
Consider `c1ccc(Nc2cc(CNCCN3CCCCC3)cc(CNCCN3CCCCC3)c2)c(CN2CCCCC2)c1`, for which the CC50 at 72 h in series [1] is more than 100 µM. For the same molecule, the IC50 in series [2] worked out at 4.6 µM. Also, the fold change (FC) in [5] was 3.2 to 10; in series [6], 5.6 to 5.75; in [3], 4; in [7] it was 10; in series [4], 2.6.
`CN1CCN(Cc2ccccc2Nc2cc(C(=O)NCCN3CCCCC3)cc(C(=O)NCCN3CCCCC3)c2)CC1` yielded a CC50 at 72 h in series [1] of more than 100 µM. Moreover, the IC50 in series [2] is more than 10 µM.
Molecule `O=C(NCCN1CCCCC1)c1cc(C(=O)NCCN2CCCCC2)cc(-c2ccccc2CN2CCOCC2)c1` showed a cytotoxic concentration (CC50) at 72 h in [1] of more than 100 µM. For the same molecule, the IC50 in [2] was more than 10 µM.
Take `CCN(CC)Cc1cc(NC(=O)CN2CCCCC2)cc(Nc2ccnc3cc(Cl)ccc23)c1`: the CC50 at 72 h in series [1] stood at 4 µM. The IC50 in [2] amounted to 1.5 µM. The results for the fold change (FC) in series [3] and in series [4] were 0.9 and 1.6, respectively.
In the case of `CN(C)Cc1ccccc1Nc1cc(CNCCN2CCCCC2)cc(CNCCN2CCCCC2)c1`, the CC50 at 72 h in series [1] is more than 100 µM. In addition, the IC50 in [2] was more than 10 µM.
Molecule `CN(C)CCNCc1cc(NC(=O)CN2CCCCC2)cc(Nc2ccnc3cc(Cl)ccc23)c1` gave a CC50 at 72 h in [1] of 15 µM. For the same molecule, the IC50 in series [2] turned out to be 2 µM. Further, the fold change (FC) in series [3] turned out to be 2.3; in [4] it was 1.7.
Regarding `O=C(NCCN1CCCCC1)c1cc(C(=O)NCCN2CCCCC2)cc(-c2ccccc2CN2CCCCC2)c1`, in series [1], the CC50 at 72 h is more than 100 µM. The IC50 in [2] worked out at 6.2 µM. For the same molecule, the fold change (FC) in series [3] is 1.9; in series [4], 1.4.
On to `c1ccc(-c2cc(CNCCN3CCCCC3)cc(CNCCN3CCCCC3)c2)c(CN2CCOCC2)c1`, for which the CC50 at 72 h in series [1] is more than 100 µM. For the same molecule, the IC50 in [2] was more than 10 µM.
For the molecule `Oc1c(CN2CCCC2)cc(Nc2ccnc3cc(Cl)ccc23)cc1CN1CCCC1`, in [1], the CC50 at 72 h worked out at 30 µM. Moreover, in series [2], the IC50 turned out to be 5.1 µM. Also, the values for the fold change (FC) in [3] and in series [4] were 0.6 and 0.5, respectively.
In series [1], `CN(C)Cc1ccccc1Nc1cc(C(=O)NCCN2CCCCC2)cc(C(=O)NCCN2CCCCC2)c1` returned a CC50 at 72 h of more than 100 µM. The IC50 in series [2] worked out at 8.2 µM. Further, the fold change (FC) in [3] is 3; in series [4] it was 1.
In the case of `CN1CCN(Cc2ccccc2Nc2cc(CNCCN3CCCCC3)cc(CNCCN3CCCCC3)c2)CC1`, the CC50 at 72 h in [1] is more than 100 µM. For the same molecule, the IC50 in series [2] is more than 10 µM.
As for `CN1CCN(Cc2ccccc2-c2cc(CNCCN3CCCCC3)cc(CNCCN3CCCCC3)c2)CC1`, in series [1], the CC50 at 72 h was more than 100 µM. Moreover, the IC50 in series [2] was more than 10 µM.
`CN(C)Cc1ccccc1-c1cc(CNCCN2CCCCC2)cc(CNCCN2CCCCC2)c1`: the CC50 at 72 h in series [1] was more than 100 µM. Also, the IC50 in [2] is more than 10 µM.
Turning to `Clc1ccc2c(Nc3cc(CN4CCOCC4)cc(NCCN4CCCCC4)c3)ccnc2c1`, the CC50 at 72 h in series [1] was found to be 10 µM. The IC50 in series [2] was found to be 2.5 µM. Also, the fold change (FC) in series [3] and in series [4] was 1.2 each time.
Molecule `O=C(CN1CCCCC1)Nc1cc(CN2CCOCC2)cc(Nc2ccnc3cc(Cl)ccc23)c1` showed a 50% cytotoxic concentration (CC50) at 72 h in series [1] of 10 µM. Moreover, in series [2], the IC50 was 3.1 µM. The fold change (FC) in [3] came to 0.5; in series [4], 0.7.
`CCN(CC)CCCC(C)Nc1ccnc2cc(Cl)ccc12` (stereo not drawn) [CHLOROQUINE]: half-maximal cytotoxicity in series [1] (CC50 at 72 h) was put at 30 µM. For the same molecule, in series [2], the IC50 is 7 µM. Also, the fold change (FC) in [3] and in [4] was 1 throughout.
`c1ccc(-c2cc(CNCCN3CCCCC3)cc(CNCCN3CCCCC3)c2)c(CN2CCCCC2)c1` registered a CC50 at 72 h in [1] of more than 100 µM. In addition, the IC50 in series [2] is more than 10 µM.
The molecule `O=C(NCCN1CCCCC1)c1cc(Nc2ccccc2CN2CCCCC2)cc(C(=O)NCCN2CCCCC2)c1` came in with a CC50 at 72 h in series [1] of more than 100 µM. Also, the fold change (FC) in series [8] is 3; in series [5], 3.2 to 10; in series [6], 5.6 to 5.75; in series [3], 2.3; in [4] it was 2.8; in series [9], 3. The IC50 in [2] was found to be 4.1 µM.
Take `CCN(CC)Cc1cc(Nc2ccnc3cc(Cl)ccc23)ccc1O` [AMODIAQUINE]: the midpoint of cytotoxicity in [1], the CC50 at 72 h, lay at 10 µM. Further, the IC50 in [2] amounted to 4 µM. Further, the fold change (FC) turned out to be 0.4 in series [3] and 0.5 in series [4].
`CN1CCN(Cc2ccccc2-c2cc(C(=O)NCCN3CCCCC3)cc(C(=O)NCCN3CCCCC3)c2)CC1`: the CC50 at 72 h in series [1] was more than 100 µM. Also, in [2], the IC50 is more than 10 µM.
`c1ccc(Nc2cc(CNCCN3CCCCC3)cc(CNCCN3CCCCC3)c2)c(CN2CCOCC2)c1`: it took 77 µM to reach half-maximal cytotoxicity in [1] (CC50 at 72 h). Moreover, in [2], the 50% inhibitory concentration (IC50) stood at 6.6 µM. The fold change (FC) in series [3] turned out to be 1.3; in series [4], 0.9.
In [1], `CCN(CC)Cc1cc(NCCN2CCCCC2)cc(Nc2ccnc3cc(Cl)ccc23)c1` returned a CC50 at 72 h of 15 µM. In [2], the IC50 was 10 µM. The figures for the fold change (FC) in series [3] and in series [4] were 0.4 and 0.5, respectively.
The molecule `CN(C)CCN(C)Cc1cc(NC(=O)CN2CCCCC2)cc(Nc2ccnc3cc(Cl)ccc23)c1` had a CC50 at 72 h in series [1] of 4 µM. Moreover, the IC50 in series [2] turned out to be 1.7 µM. For the same molecule, the fold change (FC) in series [3] was determined as 3.4; in series [4], 2.1.
In the case of `CN1CCN(c2cc(Nc3ccnc4cc(Cl)ccc34)cc(N3CCN(C)CC3)c2)CC1`, the CC50 at 72 h in [1] is more than 15 µM. For the same molecule, in series [2], the IC50 amounted to 2.3 µM. Also, the fold change (FC) came out at 1.1 in series [3] and 1.4 in [4].
In turn, `O=C(NCCN1CCCCC1)c1cc(Nc2ccccc2CN2CCOCC2)cc(C(=O)NCCN2CCCCC2)c1` came in with a cytotoxic concentration (CC50) at 72 h in [1] of more than 100 µM. Also, the IC50 in series [2] was more than 10 µM.
